Experimental findings from ChEMBL document CHEMBL4017544 (J Med Chem, 2017) are described below.

Data set [1] can be described thus: AUC (0 to infinity) in Sprague-Dawley rat at 10 mg/kg, iv measured up to 24 hrs by LC-MS/MS analysis. Conditions: in vivo. Set-up: dose 10 mg/kg, route intravenous, time infinity. It counts as ADME, organism-based. In a few lines: (§1)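 Rats dosed intravenously at 10 mg/kg; blood drawn from suborbital vein at 0, 2, 5, 15, 30, 60 min and 1.5, 2, 4, 6, 8, 12, 24 h; plasma levels by LC-MS/MS; parameters from concentration–time profiles, mean ± SD, n = 3.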

In data set [2] the target is Kelch-like ECH-associated protein 1 (Homo sapiens) (UniProt Q14145). The experiment in a line: Inhibition of Keap1/Nrf2 (unknown origin) interaction transfected in HEK293 cells assessed as activation of Nrf2 at 200 to 1000 nM after 48 hrs by ARE-driven luciferase reporter gene assay. It counts as cell-based. In a few lines: (§2)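 HEK293 cells (ATCC; high-glucose DMEM, 10% FBS) were treated in triplicate for 48 h. For the reporter read-out, cells were transfected with an ARE-dependent luciferase plasmid and luciferase activity was measured. For mRNA, total RNA was extracted with TRIzol and reverse transcribed, and target transcripts were quantified by qRT-PCR relative to GAPDH using the 2−ΔΔCt method. Three independent experiments, mean ± SD.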
Chain of Kelch-like ECH-associated protein 1 (Homo sapiens) (Q14145 whole entry): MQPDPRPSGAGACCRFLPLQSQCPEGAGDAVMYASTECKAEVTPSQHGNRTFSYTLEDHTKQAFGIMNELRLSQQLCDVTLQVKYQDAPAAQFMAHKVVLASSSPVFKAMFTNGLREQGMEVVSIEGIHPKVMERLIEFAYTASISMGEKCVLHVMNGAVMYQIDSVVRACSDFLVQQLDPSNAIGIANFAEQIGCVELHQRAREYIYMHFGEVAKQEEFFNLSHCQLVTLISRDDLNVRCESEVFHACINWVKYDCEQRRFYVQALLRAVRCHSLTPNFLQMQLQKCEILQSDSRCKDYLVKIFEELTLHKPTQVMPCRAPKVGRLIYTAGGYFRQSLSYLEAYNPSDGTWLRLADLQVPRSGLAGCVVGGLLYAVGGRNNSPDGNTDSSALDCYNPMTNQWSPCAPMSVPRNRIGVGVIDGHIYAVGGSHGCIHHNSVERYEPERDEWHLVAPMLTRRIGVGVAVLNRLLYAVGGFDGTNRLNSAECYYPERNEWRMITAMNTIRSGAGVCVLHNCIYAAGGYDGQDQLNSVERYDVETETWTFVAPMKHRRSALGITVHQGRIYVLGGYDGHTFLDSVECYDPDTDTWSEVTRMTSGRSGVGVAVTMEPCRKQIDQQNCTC
On the technique in general: Reporter assays use an easily measured gene product as a stand-in for the process of interest.

Data set [3] can be described thus: Solubility of compound in saline containing 1% 1,3-propylene glycol/ 1% Tween 80 at 100 uM at pH 7.4 by HPLC analysis. It counts as physicochemical. The essentials:
(§3)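 Solubility was determined by an established HPLC method, in saline alone or in saline containing 1% 1,3-propylene glycol and 1% Tween 80.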

The nature of data set [4]: Clearance in Sprague-Dawley rat at 10 mg/kg, iv measured up to 24 hrs by LC-MS/MS analysis. Conditions: in vivo. It counts as ADME, organism-based. In a few lines:
as §1

The target in data set [5] is T1, Inhibitor of nuclear factor kappa-B kinase subunit beta (Homo sapiens) (UniProt O14920).
T1 sequence (whole entry): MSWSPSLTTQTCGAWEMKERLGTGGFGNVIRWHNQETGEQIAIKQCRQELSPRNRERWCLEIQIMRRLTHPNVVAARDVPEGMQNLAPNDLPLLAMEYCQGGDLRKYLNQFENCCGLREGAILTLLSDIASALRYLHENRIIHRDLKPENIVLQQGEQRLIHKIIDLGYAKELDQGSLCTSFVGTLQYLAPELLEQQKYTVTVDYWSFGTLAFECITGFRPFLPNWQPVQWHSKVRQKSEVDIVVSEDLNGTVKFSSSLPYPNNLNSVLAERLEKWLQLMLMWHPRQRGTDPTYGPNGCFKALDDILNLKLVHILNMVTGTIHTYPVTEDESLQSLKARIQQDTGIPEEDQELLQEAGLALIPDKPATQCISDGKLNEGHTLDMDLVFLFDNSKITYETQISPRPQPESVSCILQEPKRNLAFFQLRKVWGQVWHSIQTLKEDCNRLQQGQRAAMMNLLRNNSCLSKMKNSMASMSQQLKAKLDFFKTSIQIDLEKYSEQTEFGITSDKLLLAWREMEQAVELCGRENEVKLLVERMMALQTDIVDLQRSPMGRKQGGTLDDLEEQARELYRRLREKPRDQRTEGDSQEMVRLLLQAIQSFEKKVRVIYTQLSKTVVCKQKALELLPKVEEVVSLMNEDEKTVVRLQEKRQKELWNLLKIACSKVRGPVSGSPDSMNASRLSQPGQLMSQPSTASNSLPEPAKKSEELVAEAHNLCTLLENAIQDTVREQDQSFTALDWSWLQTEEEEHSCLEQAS
The experiment in a line: Inhibition of IKKbeta (unknown origin) transfected in HEK293 cells assessed as reduction in TNFalpha-induced upregulation of COX2 mRNA expression at 200 to 1000 nM administered 6 hrs after TNFalpha stimulation measured for 24 hrs by quantitative RT-PCR analysis. It counts as cell-based. The essentials: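 HEK293 cells pretreated with TNF-α (10 ng/mL) for 6 h, then given compound at 200 or 1000 nM for 24 h, in triplicate; iNOS, COX2 and MCP-1 mRNA relative to GAPDH by quantitative RT-PCR, 2−ΔΔCt method; mean ± SD from three experiments.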

Data set [6] can be described thus: AUC (0 to t) in Sprague-Dawley rat at 10 mg/kg, iv measured up to 24 hrs by LC-MS/MS analysis. It counts as ADME, organism-based. More on the design: dose 10 mg/kg, time < 24 hr, route intravenous. Conditions: in vivo. The essentials:
as §1

The test system of data set [7] is HEK293. Nature of the data set: Effect on Nfr2 mRNA expression in HEK293 cells harboring Keap1 at 200 to 1000 nM after 48 hrs by quantitative RT-PCR analysis. It counts as functional, cell-based. Conditions: Homo sapiens. In a few lines: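 HEK293 cells treated in triplicate at 200 or 1000 nM for 48 h; Nrf2 mRNA relative to GAPDH by quantitative RT-PCR using the 2−ΔΔCt method; mean ± SD from three experiments.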

Data set [8] in a line: Acute toxicity in ip dosed ICR mouse assessed as lethality administered daily for 7 days. It counts as organism-based. Conditions: in vivo. The essentials:
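Intraperitoneal dosing of ICR mice once daily for 7 days, with top doses up to 600 or 1000 mg/kg depending on the compound. Lethality was recorded and expressed as an LD50 (mg/kg).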

For data set [9], the target named is T1, Inhibitor of nuclear factor kappa-B kinase subunit beta (Homo sapiens). The experiment in a line: Inhibition of IKKbeta (unknown origin) transfected in HEK293 cells assessed as reduction in TNFalpha-induced upregulation of MCP1 mRNA expression at 200 to 1000 nM administered 6 hrs after TNFalpha stimulation measured for 24 hrs by quantitative RT-PCR method.
The test system of data set [10] is HEK293. The experiment in a line: Cytotoxicity against HEK293 cells assessed as reduction in cell viability after 24 hrs by MTT assay. It counts as cell-based. Conditions: Homo sapiens, HEK293, 24 h. In a few lines:
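HEK293 or H9C2 cells grown in high-glucose DMEM with 10% FBS, exposed to compound for 24 h; viability by MTT, IC50 calculated.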

For data set [11], the target named is T1, Inhibitor of nuclear factor kappa-B kinase subunit beta (Homo sapiens). The experiment in a line: Inhibition of IKKbeta (unknown origin) transfected in HEK293 cells assessed as mitigation of TNFalpha-induced increase in ratio of nuclear to cytosolic p65 at 200 to 1000 nM administered 6 hrs after TNFalpha stimulation measured for 24 hrs by Western blot method. It counts as cell-based. In a few lines: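 HEK293 cells pretreated with TNF-α (10 ng/mL) for 6 h, then given compound at 200 or 1000 nM for 24 h, in triplicate; nuclear and cytosolic p65, iNOS and COX2 protein by western blot; mean ± SD from three experiments.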
In general terms: Immunoblotting shows a protein as a band on a membrane.

For data set [12], the target named is Kelch-like ECH-associated protein 1 (Homo sapiens) (UniProt Q14145). The experiment in a line: Inhibition of Keap1/Nrf2 (unknown origin) interaction transfected in HEK293 cells assessed as upregulation of HO-1 mRNA expression at 200 to 1000 nM after 48 hrs by quantitative RT-PCR analysis. It counts as cell-based. The essentials: as §2
The target of data set [13] is T1, Inhibitor of nuclear factor kappa-B kinase subunit beta (Homo sapiens). The experiment in a line: Inhibition of IKKbeta (unknown origin) transfected in HEK293 cells assessed as TNFalpha-induced NFkappaB activation at 200 to 1000 nM administered 6 hrs after TNFalpha stimulation measured for 24 hrs by NFkappaB-driven luciferase reporter gene assay. It counts as cell-based. The essentials: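 HEK293 cells transfected with an NF-κB-driven luciferase reporter, stimulated with TNF-α and treated in triplicate; luciferase read with a dual-luciferase system.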

A short description of data set [14]: Solubility of compound in saline at 100 uM at pH 7.4 by HPLC analysis. It counts as physicochemical. The essentials:
as §3

Data set [15] is described as follows: Cmax in Sprague-Dawley rat at 10 mg/kg, iv measured up to 24 hrs by LC-MS/MS analysis. It counts as ADME, organism-based. More on the design: dose 10 mg/kg, route intravenous. Conditions: in vivo. The essentials: as §1

≈ marks a conversion by molar mass, not a printed value. Calls of active or inactive are those of the source. The rule behind the calls is not given here.

For orientation: AUC(0-inf) means the area under the concentration-time curve extrapolated to infinity. A higher AUC(0-inf) goes with high exposure. Broadly, the solubility is the concentration that dissolves in the medium under given conditions. For orientation: clearance means the rate of elimination divided by the concentration. Broadly, the AUC(0-t) is exposure summed from dosing to a finite time, without extrapolation to infinity. A high value points to high exposure. For orientation: LD50 means the dose expected to kill half of the subjects tested. The IC50 is the midpoint of a concentration-inhibition curve. A word on the Cmax: it is the peak of the concentration-time curve. In turn, `COC(=O)[C@]12CCC(C)(C)C[C@H]1[C@H]1C(=O)C=C3[C@@]4(C)C=C(C#N)C(=O)C(C)(C)[C@@H]4CC[C@@]3(C)[C@]1(C)CC2` [BARDOXOLONE METHYL] showed an AUC(0-inf) in [1] of 2180 ng·h/mL. Also, the inhibition result in [2], in [5], in [9], in data set [11], in [12] and in [13] was “Active” each time. For the same molecule, the solubility result in data set [3] (buffer, pH 7.4, 100 µM) is “Insoluble”; in data set [14] (buffer, pH 7.4, 100 µM), “Insoluble”. In addition, the clearance in data set [4] was 78 mL/min/kg. The same molecule returned an AUC(0-t) at 24 h in data set [6] of 2060 ng·h/mL. Besides, the outcome in data set [7] was inactive. Also, the median lethal dose (LD50) at 168 h in data set [8] was determined as 425 mg/kg. Besides, the IC50 in data set [10] was found to be 2.2 µM. Besides, the Cmax in [15] came to 5020 ng/mL.

In the case of `COC(=O)[C@@H](N)CCC(=O)Nc1ccc(COC2=C(C#N)[C@H](O)[C@]3(C)C4=CC(=O)[C@@H]5[C@@H]6CC(C)(C)CC[C@]6(C(=O)OC)CC[C@@]5(C)[C@]4(C)CC[C@H]3C2(C)C)cc1`, in data set [1], the total exposure AUC(0-inf) was 531 ng·h/mL. In addition, the inhibition entry in data set [2], in [5], in data set [9], in data set [11], in [12] and in data set [13] was “Active” in each case. The solubility at 100 µM in data set [3] (saline containing 1% 1,3-propylene glycol/1% Tween 80, pH 7.4) came to 12200 µg/mL (≈ 15.8 mM); in [14] (saline, pH 7.4), 8.9 µg/mL (≈ 0.0115 mM). The same molecule gave a clearance in data set [4] of 340 mL/min/kg. For the same molecule, in data set [6], the exposure AUC(0-t) at 24 h worked out at 509 ng·h/mL. The outcome in [7] was inactive. Besides, the LD50 at 168 h in data set [8] amounted to 886 mg/kg. Moreover, the IC50 in data set [10] worked out at 56.5 µM. For the same molecule, in [15], the Cmax was determined as 3020 ng/mL.
